A short description of assay [1]: inhibitors of TNFa-induced NFkB p65 translocation, primary screen, imaging, HUVEC, MLSMR starter and 10KST1 sets (AID 438).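 For inhibition: signal is the nuclear over cytoplasmic p65 intensity ratio per well.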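 Note: compound added about 3h40 before a 20 min TNFalpha stimulation.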 To be noted: HUVEC TNFa-induced p65 nuclear translocation; cell count: measured here: nuclei count (cytotoxicity indicator), at 2.08 µM; inhibition: at 2 µM, stronger effect = higher value, 0% TNFa-plus-vehicle, 100% no-TNFa wells.
Assay [2] can be described thus: reduction of polyQ htt aggregates in cells – imaging, exon1htt(103Q)mCFP cells, high-content imaging, primary screen (AID 483;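 active = visual image review flags a hit and inhibition of aggregation exceeds 20%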;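 note: compound exposure lasted 3 days before fixation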;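 for nuclei count: percent of the per-plate median nuclei count of sample wells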). To be noted: exon1htt(103Q)mCFP cell line, aggregate imaging, at 2 µM; inhibition of aggregation: stronger effect = higher value; nuclei count: measured here: cell count, toxicity.
The nature of assay [3]: endothelial E-selectin expression blockers – imaging, HUVEC, immunofluorescence, MLSMR starter and 10KST1 sets, primary screen (AID 487;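 active = visually confirmed hit in the image check and inhibition above 20%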;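 for inhibition: signal is fraction of cell area covered by stained E-selectin grains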;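 for nuclei count: 100% = median nuclei count of all wells on the same plate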). To be noted: HUVEC TNFalpha-induced E-selectin immunofluorescence imaging, at 2 µM; inhibition: stronger effect = higher value; nuclei count: measured here: cell number, toxicity.
For assay [4], the target named is Voltage-gated potassium channel subunit beta-2 (Rattus norvegicus) (UniProt P62483). Briefly: inhibitors of rat Kvbeta2 reductase activity – biochemical, NADPH fluorescence, primary screen (AID 622;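 active = fluorescence slope higher than the sample average by over 3 SD, cut at about -0.22 in these data, passing the limit was not always enough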;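 note: slope of raw intensity against log time taken from 70 to 1610 s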). To be noted: recombinant KvBeta, 4-cyanobenzaldehyde reduction, at 10 µM, stronger effect = higher value.
Assay [5] shares this target. Briefly: enhancers of rat Kvbeta2 NADPH turnover – biochemical, NADPH fluorescence, primary screen (AID 623;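 active = NADPH fluorescence slope more negative than the mean of all samples by about 3 SD, 99.7% confidence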;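 note: fluorescence intensity change per second fitted from 20 to 320 s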). To be noted: Recombinant KvBeta, NADPH fluorescence decrease slope, 10 min; at 10 µM; stronger effect = lower value.
For assay [6], the target named is Alpha-2C adrenergic receptor (Homo sapiens) (UniProt P18825). Briefly: compounds altering alpha2C-coupled GIRK flux – cell-based, HEK293 alpha2C/GIRK1/2, thallium flux, primary screen (AID 624;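 active = fluorescence slope after compound addition differing from the mean of all screened samples at 99.7% confidence, in either direction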;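 note: slope of fluorescence ratio to pre-addition baseline per second over 15 to 24 s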). To be noted: thallium flux BTC fluorescence, at 10 µM, actives lie on both sides.
Assay [7] is described as follows: inhibitors of larval lipid processing in zebrafish, primary screen, whole organism, PED6 fluorescence, gall bladder and intestine (AID 686;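 active = a full or partial loss of lipid-probe fluorescence in the fish gall bladder, intestine or both, judged by eye; inactive = no fluorescence loss, or compound toxic to the fish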;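 note: signal comes from phospholipase A2 cleavage of quenched PED6 carried via bile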). To be noted: Zebrafish larvae PED6 lipid processing, fluorescence scoring; screened at 20 µM (by protocol). The gist of the method: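 Doses: 20 µM single dose. Test system: live zebrafish larvae aged 5-7 days, whole organism. Quantity: five larvae per well. Measured by: By-eye fluorescence microscopy. Reagent: ingested quenched lipid PED6 at 100 nM. Read-out: visual per-well fluorescence inhibition score. Times: overnight exposure of larvae to compound plus PED6.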

The nature of assay [8]: blockers of RIG-like receptor reporter activation – cell-based, Sendai virus stimulus, luciferase, 10K MLSCN set, TLR/RLR signaling modifier project, primary screen (AID 602276;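 active = inhibition at or above 50% at 10 µM; inactive = inhibition below 50%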;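 note: firefly luciferase from ISG56 promoter only with Renilla not read in this screen; 0% = Sendai virus plus DMSO and 100% = medium plus DMSO without virus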). To be noted: HEK293 RL24 IRF3 luciferase reporter, at 10 µM, stronger effect = higher value.
Assay [9] in a line: TLR3 IRF3 reporter activation blockers – cell-based, poly I:C stimulus, luciferase, 10K MLSCN set, primary screen (AID 602277;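 active = inhibition of the reporter signal at or above 50%; inactive = inhibition below 50%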). To be noted: HEK293-TLR3 RL24 IRF3 luciferase reporter, at 10 µM, stronger effect = higher value.

Activity calls are given as the source filed them.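 Rule for the calls, unless noted: active = inhibition above 20% together with a positive visual image hit; inconclusive = visual image hit but inhibition not above 20%; inactive = no visual image hit.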

Alpha-2C adrenergic receptor (Homo sapiens), sequence (P18825 whole entry, looked up): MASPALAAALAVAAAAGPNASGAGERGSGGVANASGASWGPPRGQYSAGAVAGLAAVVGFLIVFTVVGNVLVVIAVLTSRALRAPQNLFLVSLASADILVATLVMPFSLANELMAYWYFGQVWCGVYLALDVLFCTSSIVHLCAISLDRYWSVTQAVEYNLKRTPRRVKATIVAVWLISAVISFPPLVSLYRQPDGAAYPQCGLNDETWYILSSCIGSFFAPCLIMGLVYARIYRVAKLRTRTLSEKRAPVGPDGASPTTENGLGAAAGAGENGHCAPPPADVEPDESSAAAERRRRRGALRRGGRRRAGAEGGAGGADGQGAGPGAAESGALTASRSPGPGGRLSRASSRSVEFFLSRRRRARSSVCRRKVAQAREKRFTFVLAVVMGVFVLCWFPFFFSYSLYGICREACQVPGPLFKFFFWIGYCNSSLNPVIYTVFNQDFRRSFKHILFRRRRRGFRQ
Voltage-gated potassium channel subunit beta-2 (Rattus norvegicus), sequence (P62483 whole entry, looked up): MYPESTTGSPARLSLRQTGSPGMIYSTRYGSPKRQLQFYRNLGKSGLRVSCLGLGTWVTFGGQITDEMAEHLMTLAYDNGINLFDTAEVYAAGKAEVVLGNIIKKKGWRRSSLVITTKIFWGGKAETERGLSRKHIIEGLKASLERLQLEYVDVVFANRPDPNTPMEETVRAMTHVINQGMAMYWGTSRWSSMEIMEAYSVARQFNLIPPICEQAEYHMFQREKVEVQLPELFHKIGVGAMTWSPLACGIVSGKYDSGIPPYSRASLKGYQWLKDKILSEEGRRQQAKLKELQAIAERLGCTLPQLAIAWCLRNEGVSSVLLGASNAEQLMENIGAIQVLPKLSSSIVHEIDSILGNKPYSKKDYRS

For `O=C(Nc1ccc(NC(=O)C2CC2)cn1)c1ccccc1Cl`, in [1], the cell count was 745. The inhibition in assay [1] was 2.6% (inactive); in assay [3] it was -79% (inactive); in assay [8] it was -65.9% (inactive); in [9] it was -212% (inactive). The inhibition of aggregation in [2] is -13% (inactive). The nuclei count in [2] came to 104%; in assay [3], 113%. Moreover, the fluorescence slope in assay [4] is -0.316 (inactive). Further, the NADPH fluorescence slope in assay [5] was -8e-07 (inactive). The slope in assay [6] is 0.00552 (inactive). In addition, the outcome in [7] was inactive.
On to `CC1=C(C(=O)N2CCOCC2)C(c2ccccc2F)C2=C(CCCC2=O)N1` (stereo not drawn), for which the cell count in [1] stood at 401. Besides, the inhibition was -0.8% (inactive) in [1], -24.5% (inactive) in assay [3], 3.26% (inactive) in [8] and 6.93% (inactive) in assay [9]. In addition, the inhibition of aggregation in assay [2] was -15% (inactive). Moreover, the nuclei count came to 111% in [2] and 121% in assay [3]. In addition, the fluorescence slope in assay [4] was -0.314 (inactive). Moreover, the NADPH fluorescence slope in assay [5] is 4.2e-06 (inactive). For the same compound, the slope in assay [6] was 0.00583 (inactive). Moreover, the call in assay [7] was inactive.
As for `COc1ccc(OC)c(NC(=O)CSc2nnc(-c3ccco3)n2-c2ccccc2)c1`, the cell count in [1] came out at 552. Further, the inhibition in [1] was 10.2% (inactive); in assay [3], -59.6% (inactive); in [8], 12.9% (inactive); in [9], 12.9% (inactive). In addition, the inhibition of aggregation in assay [2] was 9.3% (inactive). Further, the nuclei count in assay [2] worked out at 104%; in [3], 98.9%. The fluorescence slope in assay [4] was -0.466 (inactive). Moreover, the NADPH fluorescence slope in [5] was -3.5e-05 (inactive). Also, the slope in [6] is 0.00516 (inactive). The outcome in assay [7] was inactive.
Turning to `COc1ccc(/C=N/n2c(SC)nnc2-c2ccccc2)cc1C`, in assay [1], the cell count is 384. In addition, the inhibition in [1] is -0.9% (inactive); in [3], -68.1% (inactive); in [8], 2.46% (inactive); in assay [9], -2.96% (inactive). Further, the inhibition of aggregation in assay [2] is 6.2% (inactive). The nuclei count amounted to 103% in assay [2] and 117% in [3]. In assay [4], the fluorescence slope was -0.384 (inactive). In addition, the NADPH fluorescence slope in assay [5] was -2e-05 (inactive). For the same compound, the slope in [6] was 0.00536 (inactive). In addition, the result in [7] was inactive.
Take `CCOC(=O)CC(=O)CSc1nc(-c2cccnc2)ccc1C#N`: in assay [1], the cell count was found to be 908. The inhibition in assay [1] is 11.4% (inactive); in assay [3], -90.5% (inactive); in [8], -15.8% (inactive); in [9] it was -33.1% (inactive). Also, in assay [2], the inhibition of aggregation is -23.5% (inactive). Besides, the nuclei count in assay [2] was 87.2%; in [3], 128%. Moreover, the fluorescence slope in assay [4] was -0.0463 (active). In addition, the NADPH fluorescence slope in [5] was -1.8e-05 (inactive). Moreover, in [6], the slope is 0.013 (active). Also, the outcome in assay [7] was inactive.
With `COc1ccccc1N1CCN(C(=O)c2cc(-c3ccc(Cl)c(Cl)c3)on2)CC1`, the cell count in [1] is 430. For the same compound, the inhibition was 5.1% (inactive) in [1], -17.9% (inactive) in assay [3], 1.29% (inactive) in assay [8] and -2.55% (inactive) in assay [9]. Moreover, in assay [2], the inhibition of aggregation is -5.8% (inactive). Besides, the nuclei count worked out at 97.3% in assay [2] and 102% in assay [3]. The fluorescence slope in assay [4] was -0.407 (inactive). Also, in assay [5], the NADPH fluorescence slope is -7.4e-05 (inactive). Moreover, in assay [6], the slope was 0.00441 (inactive). The compound was called inactive in [7].
As for `O=C(O)COc1cccc(NC(=O)C2CCCO2)c1` (stereo not drawn), the cell count in [1] came out at 308. Moreover, the inhibition in assay [1] was -7% (inactive); in assay [3], -14.3% (inactive); in assay [8] it was -6.85% (inactive); in assay [9], -4.06% (inactive). In assay [2], the inhibition of aggregation was 0.8% (inactive). The nuclei count in [2] worked out at 97.2%; in [3] it was 90%. The fluorescence slope in [4] was -0.471 (inactive). For the same compound, in [5], the NADPH fluorescence slope is 1.1e-05 (inactive). In assay [6], the slope was 0.00558 (inactive). Also, the result in [7] was inactive.
`COc1ccc(C(=O)CSc2nnc(-c3ccc(C)cc3)o2)cc1`: the cell count in assay [1] stood at 419. The inhibition in assay [1] is 11.2% (inactive); in [3] it was -69.4% (inactive); in [8], -16.3% (inactive); in assay [9] it was -18.5% (inactive). In addition, the inhibition of aggregation in assay [2] is -14.9% (inactive). Moreover, the nuclei count came out at 109% in [2] and 112% in assay [3]. For the same compound, the fluorescence slope in [4] is -0.371 (inactive). In assay [5], the NADPH fluorescence slope was -1.3e-05 (inactive). Moreover, the slope in assay [6] is 0.00862 (inactive). Also, the outcome in assay [7] was inactive.
For the compound `COCCNC(=O)NC(=O)COC(=O)Cc1ccc2c(c1)OCCO2`, the cell count in [1] is 376. Besides, the inhibition is 5.1% (inactive) in assay [1], -127% (inactive) in assay [3], 17% (inactive) in assay [8] and 16.3% (inactive) in [9]. In addition, the inhibition of aggregation in assay [2] was -11.9% (inactive). The figures for the nuclei count in assay [2] and in assay [3] were 109% and 110%, respectively. In addition, the fluorescence slope in assay [4] was -0.418 (inactive). In addition, the NADPH fluorescence slope in assay [5] was -6.4e-05 (inactive). Further, the slope in assay [6] is 0.00538 (inactive). Also, the call in assay [7] was inactive.
In the case of `COc1ccccc1NC(=O)CSc1nnc(Cn2nnc(-c3ccccc3)n2)n1-c1ccccc1`, in assay [1], the cell count was 644. Besides, the inhibition was -12.5% (inactive) in [1], -50.5% (inactive) in assay [3], 19.9% (inactive) in assay [8] and 14.5% (inactive) in assay [9]. In addition, the inhibition of aggregation in assay [2] was 5.6% (inactive). The nuclei count stood at 104% in assay [2] and 119% in [3]. Also, in assay [4], the fluorescence slope is -0.452 (inactive). The NADPH fluorescence slope in assay [5] is -5.2e-05 (inactive). Further, the slope in [6] is 0.00589 (inactive). In addition, the compound was classed as inactive in assay [7].
In the case of `CC(=O)/C(C[N+]1(C)CCCCC1)=N\O`, the cell count in assay [1] is 566. Further, the inhibition is 12.1% (inactive) in assay [1], 26.6% (inactive) in assay [3], 8.76% (inactive) in assay [8] and 13.4% (inactive) in assay [9]. The inhibition of aggregation in assay [2] was 17.4% (inactive). Also, the nuclei count in assay [2] and in [3] was 107% in each case. In addition, the fluorescence slope in [4] is -0.403 (inactive). In assay [5], the NADPH fluorescence slope was -5.2e-05 (inactive). Besides, the slope in assay [6] was 0.00495 (inactive). Further, the call in [7] was inactive.
For the compound `CN(Cc1ccccc1)C(=O)c1cc(-c2ccc(Br)cc2)on1`, the cell count in [1] amounted to 318. Moreover, the inhibition in assay [1] was 2.4% (inactive); in assay [3] it was 19.7% (inactive); in [8], -49.5% (inactive); in assay [9], -116% (inactive). Also, the inhibition of aggregation in [2] is 14.9% (inactive). In addition, the nuclei count in [2] stood at 107%; in assay [3], 110%. For the same compound, the fluorescence slope in assay [4] was -0.399 (inactive). Besides, the NADPH fluorescence slope in assay [5] is -3.6e-05 (inactive). Besides, the slope in assay [6] is 0.00441 (inactive). In addition, the compound was classed as inactive in [7].
Consider `CC1(C)C(c2cccs2)=[N+]([O-])C2(CCCCC/C2=N\O)N1O` (stereo not drawn), for which, in assay [1], the cell count was 423. The inhibition is 0.5% (inactive) in assay [1], -97.1% (inactive) in assay [3], 15.7% (inactive) in assay [8] and 15.3% (inactive) in [9]. The inhibition of aggregation in [2] is 5.7% (inactive). Further, the nuclei count worked out at 91.7% in assay [2] and 112% in assay [3]. For the same compound, the fluorescence slope in [4] was -0.46 (inactive). Also, the NADPH fluorescence slope in [5] is -4.9e-05 (inactive). Moreover, in assay [6], the slope is 0.00609 (inactive). Besides, the call in [7] was inactive.
As for `COC(=O)CSc1nnc(-c2ccc(OC)cc2OC)o1`, in assay [1], the cell count was 609. For the same compound, the inhibition is 6.3% (inactive) in assay [1], 44.6% (inactive) in assay [3], 13.1% (inactive) in assay [8] and 10.4% (inactive) in assay [9]. For the same compound, the inhibition of aggregation in assay [2] was 6.1% (inactive). Further, the nuclei count in assay [2] turned out to be 109%; in [3], 90.8%. Further, the fluorescence slope in assay [4] is -0.397 (inactive). In addition, the NADPH fluorescence slope in assay [5] is -5.2e-05 (inactive). Besides, in [6], the slope is 0.00519 (inactive). Besides, in assay [7], the outcome was inactive.
